In ChEMBL document CHEMBL1132994, “Synthesis and anticonvulsant and neurotoxic properties of substituted N-phenyl derivatives of the phthalimide pharmacophore” (J Med Chem, 2000):
Activity calls are given as the source filed them. The rule behind the calls is not given here.

How the values were obtained:
Mus musculus [1] = assay: Anticonvulsant activity in mice through seizures induced by maximal electroshock (MES) tests after ip administration at a concentration of 100 mg/kg after 30 min; Active; assay type: functional, organism-based; parameters: dose 100 mg/kg
Mus musculus [2] = assay: Anticonvulsant activity in mice through seizures induced by sc pentylenetetrazole (intraperitoneal administration at a concentration of 300 mg/kg after 4 hours; Inactive; assay type: functional, organism-based; parameters: dose 300 mg/kg
Mus musculus [3] = assay: Neurotoxicity by rotarod test after intraperitoneal administration at a concentration of 300 mg/kg after 30 minutes; Active; assay type: functional, organism-based; parameters: dose 300 mg/kg
Mus musculus [4] = assay: Anticonvulsant activity in mice through seizures induced by maximal electroshock (MES) tests after ip administration at a concentration of 300 mg/kg after 4 hours; Active; assay type: functional, organism-based; parameters: dose 300 mg/kg
Mus musculus [5] = assay: Neurotoxicity by rotarod test after intraperitoneal administration at a concentration of 300 mg/kg after 4 hours; Active; assay type: functional, organism-based; parameters: dose 300 mg/kg
Mus musculus [6] = assay: Anticonvulsant activity in mice through seizures induced by subcutaneous pentylenetetrazole (scPTZ) tests after ip administration at a concentration of 300 mg/kg after 30 min; Inactive; assay type: functional, organism-based; parameters: dose 300 mg/kg
Mus musculus [7] = assay: Anticonvulsant activity in mice through seizures induced by maximal electroshock (MES) tests after ipb administration at a concentration of 300 mg/kg after 4 hours.; Inactive; assay type: functional, organism-based; parameters: dose 300 mg/kg
Mus musculus [8] = assay: Neurotoxicity determined by rotarod test after intraperitoneal administration at a concentration of 300 mg/kg after 4 hours; Inactive; assay type: functional, organism-based; parameters: dose 300 mg/kg
Mus musculus [9] = assay: Neurotoxicity by rotarod test after intraperitoneal administration at a concentration of 300 mg/kg after 30 minutes; Inactive; assay type: functional, organism-based; parameters: dose 300 mg/kg
Mus musculus [10] = assay: Anticonvulsant activity in mice through seizures induced by maximal electroshock (MES) tests after ip administration at a concentration of 100 mg/kg after 30 min; Inactive; assay type: functional, organism-based; parameters: dose 100 mg/kg
Mus musculus [11] = assay: Anticonvulsant activity in mice through seizures induced by maximal electroshock (MES) tests after ip administration at a concentration of 100 mg/kg after 30 min; active; assay type: functional, organism-based; parameters: dose 100 mg/kg
Mus musculus [12] = assay: Anticonvulsant activity in mice through seizures induced by sc pentylenetetrazole (intraperitoneal administration at a concentration of 300 mg/kg after 30 min; Inactive; assay type: functional, organism-based; parameters: dose 300 mg/kg
Mus musculus [13] = assay: Anticonvulsant activity in mice through seizures induced by maximal electroshock (MES) tests after ip administration at a concentration of 300 mg/kg after 4 hours; Inactive; assay type: functional, organism-based; parameters: dose 300 mg/kg
Rattus norvegicus [14] = assay: Anticonvulsant activity was measured in rats through seizures induced by maximal electroshock (MES) tests by oral administration of drug after 30 minutes.; assay type: functional
Summary of the method: (§1)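 Rats given a single oral dose of 30 or 50 mg/kg, depending on compound; MES protection scored at 15, 30, 60, 120 and 240 min. Activity graded by fraction of animals protected (0-25%, 25-50%, 50-75%, 75-100%); neurotoxicity monitored at the same time points.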

Rattus norvegicus [15] = assay: Anticonvulsant activity was measured in rats through seizures induced by maximal electroshock (MES) tests by oral administration of drug after 1 hour.; assay type: functional; summary of the method: as §1
Mus musculus [16] = assay: Anticonvulsant activity in mice through seizures induced by subcutaneous pentylenetetrazole (scPTZ) tests after ip administration at a concentration of 300 mg/kg after 30 min; active; assay type: functional, organism-based; parameters: dose 300 mg/kg
Rattus norvegicus [17] = assay: Toxicity screening in rats dosed orally with the compound; No toxicity; assay type: organism-based; settings: in vivo, po
Mus musculus [18] = assay: Neurotoxicity by rotarod test after intraperitoneal administration at a concentration of 300 mg/kg after 30 minutes; active; assay type: functional, organism-based; parameters: dose 300 mg/kg
Rattus norvegicus [19] = assay: Anticonvulsant activity was measured in rats through seizures induced by maximal electroshock (MES) tests by oral administration of drug after 2 hours.; assay type: functional; summary of the method: as §1
Rattus norvegicus [20] = assay: Anticonvulsant activity was measured in rats through seizures induced by maximal electroshock (MES) tests by oral administration of drug after 15 minutes.; assay type: functional; summary of the method: as §1
Mus musculus [21] = assay: Anticonvulsant activity in mice through seizures induced by subcutaneous pentylenetetrazole (scPTZ) tests after ip administration at a concentration of 300 mg/kg after 4 hours; Inactive; assay type: functional, organism-based; parameters: dose 300 mg/kg
Mus musculus [22] = assay: Anticonvulsant activity in mice through seizures induced by maximal electroshock (MES) tests after ip administration at a concentration of 300 mg/kg after 4 hour; Active; assay type: functional, organism-based; parameters: dose 300 mg/kg
Rattus norvegicus [23] = assay: Effective dose required to assure anticonvulsant protection in 50% of rats dosed orally by MES test.; assay type: functional; settings: po
Summary of the method: (§2)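 Rats dosed orally; ED50 is the dose giving anticonvulsant protection in 50% of animals in the MES or scPtz test. TD50 is the minimal neurotoxic dose in 50% of animals. Time to peak effect was also determined.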

Rattus norvegicus [24] = assay: Effective dose required to assure anticonvulsant protection in 50% of rats dosed orally by scPTZ test.; assay type: functional; settings: po; summary of the method: as §2
[25] = dose eliciting minimal neurological toxicity in 50% of animals.; assay type: organism-based; settings: rat, in vivo
Rattus norvegicus [26] = assay: Anticonvulsant activity was measured in rats through seizures induced by maximal electroshock (MES) tests by oral administration of drug after 4 hours.; assay type: functional; summary of the method: as §1
Mus musculus [27] = assay: Anticonvulsant activity in mice through seizures induced by maximal electroshock (MES) tests after ip administration at a concentration of 300 mg/kg after 4 hours; active; assay type: functional, organism-based; parameters: dose 300 mg/kg
Mus musculus [28] = assay: Anticonvulsant activity in mice through seizures induced by maximal electroshock (MES) tests after intraperitoneal administration at a concentration of 100 mg/kg after 30 min; active; assay type: functional, organism-based; parameters: dose 100 mg/kg
Mus musculus [29] = assay: Anticonvulsant activity in mice through seizures induced by maximal electroshock (MES) tests after intraperitoneal administration at a concentration of 300 mg/kg after 4 hours; Inactive; assay type: functional, organism-based; parameters: dose 300 mg/kg

Cc1cc(N)ccc1N1C(=O)c2ccccc2C1=O
Activity (Mus musculus [1]): Active | Activity (Mus musculus [2]): inactive | Activity (Mus musculus [3]): Active | Activity (Mus musculus [4]): Active | Activity (Mus musculus [5]): Active | Activity (Mus musculus [6]): inactive

O=C1c2ccccc2C(=O)N1c1ccc([N+](=O)[O-])cc1Cl
Activity (Mus musculus [2]): inactive | Activity (Mus musculus [7]): inactive | Activity (Mus musculus [8]): inactive | Activity (Mus musculus [9]): inactive | Activity (Mus musculus [10]): inactive | Activity (Mus musculus [6]): inactive

Cc1c(N)cccc1N1C(=O)CCC1=O
Activity (Mus musculus [2]): inactive | Activity (Mus musculus [11]): Active | Activity (Mus musculus [12]): inactive | Activity (Mus musculus [8]): inactive | Activity (Mus musculus [9]): inactive | Activity (Mus musculus [13]): inactive

Cc1cc([N+](=O)[O-])ccc1N1C(=O)c2ccccc2C1=O
Activity (Mus musculus [2]): inactive | Activity (Mus musculus [4]): Active | Activity (Mus musculus [8]): inactive | Activity (Mus musculus [9]): inactive | Activity (Mus musculus [10]): inactive | Activity (Mus musculus [6]): inactive

Cc1cccnc1N1C(=O)c2ccccc2C1=O
Activity (Mus musculus [2]): inactive | Activity in animals (Rattus norvegicus [14]): 50% | Activity in animals (Rattus norvegicus [15]): 50% | Activity (Mus musculus [16]): Active | Activity (Mus musculus [11]): Active | Activity (Mus musculus [8]): inactive | Toxicity (Rattus norvegicus [17]): No toxicity | Activity (Mus musculus [18]): Active | Activity in animals (Rattus norvegicus [19]): 50% | Activity (Mus musculus [13]): inactive | Activity in animals (Rattus norvegicus [20]): 25%

Cc1cccc([N+](=O)[O-])c1N1C(=O)c2ccccc2C1=O
Activity (Mus musculus [21]): inactive | Activity (Mus musculus [22]): Active | Activity (Mus musculus [12]): inactive | Activity (Mus musculus [8]): inactive | Activity (Mus musculus [9]): inactive | Activity (Mus musculus [10]): inactive

Cc1c(N)cccc1N1C(=O)c2ccccc2C1=O
Activity (Mus musculus [1]): Active | Activity (Mus musculus [2]): inactive | ED50 (Rattus norvegicus [23]): 8 mg/kg | Activity in animals (Rattus norvegicus [14]): 100% | Activity in animals (Rattus norvegicus [15]): 100% | ED50 (Rattus norvegicus [24]): > 200 mg/kg | Activity (Mus musculus [4]): Active | Activity (Mus musculus [8]): inactive | Activity (Mus musculus [9]): inactive | Toxicity (Rattus norvegicus [17]): No toxicity | TD50 [25]: > 400 mg/kg | Activity in animals (Rattus norvegicus [19]): 100% | Activity in animals (Rattus norvegicus [20]): 100% | Activity (Mus musculus [6]): inactive | Activity in animals (Rattus norvegicus [26]): 100%

O=C1NC(=O)C(c2ccccc2)(c2ccccc2)N1 [PHENYTOIN]
Activity in animals (Rattus norvegicus [14]): 100% | Activity in animals (Rattus norvegicus [15]): 100% | Activity (Mus musculus [27]): Active | Activity (Mus musculus [21]): inactive | Activity (Mus musculus [28]): Active | ED50 (Rattus norvegicus [24]): > 800 mg/kg | Activity (Mus musculus [8]): inactive | Activity (Mus musculus [18]): Active | TD50 [25]: > 3000 mg/kg | Activity in animals (Rattus norvegicus [19]): 100% | Activity in animals (Rattus norvegicus [20]): 100% | Activity (Mus musculus [6]): inactive | Activity in animals (Rattus norvegicus [26]): 25%

COc1ccc(N2C(=O)c3ccccc3C2=O)c(OC)c1
Activity (Mus musculus [2]): inactive | Activity (Mus musculus [29]): inactive | Activity (Mus musculus [12]): inactive | Activity (Mus musculus [8]): inactive | Activity (Mus musculus [9]): inactive | Activity (Mus musculus [10]): inactive
